From ChEMBL document CHEMBL1151267, “Nematicidal epipolysulfanyldioxopiperazines from Gliocladium roseum” (2005)
Converted amounts (≈) assume the structure as drawn.

Legend:
Format in all cases: functional
Details in all cases: read-out: ED50 (the source's name)
Panagrellus redivivus = experiment: Antinematodal activity against Panagrellus redivivus after 24 hrs by microscopy
Procedure, shortened: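 P. redivivus were kept in aseptic liquid Basal Heme medium at room temperature and subcultured before testing. Worms were suspended in physiological saline and diluted to 20-25 per 48 μL aliquot, with triplicate wells per treatment. 2 μL of 50% DMSO, alone or with compound, was added. Plates were covered and humidified, and mortality was scored microscopically at 24 h.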

Caenorhabditis elegans = experiment: Antinematodal activity against Caenorhabditis elegans after 24 hrs by microscopy
Procedure, shortened: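 C. elegans were grown on NG agar carrying an E. coli strain, kept at room temperature and subcultured before the assay. Worms in physiological saline were diluted to 20-25 per 48 μL, with three wells per treatment. Each well received 2 μL of 50% DMSO or 50% DMSO containing compound. Plates were covered in a humid chamber, and dead worms were counted by microscopy after 24 h.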

[1] = system: Bursaphelenchus xylophilus; experiment: Antinematodal activity against Bursaphelenchus xylophilus after 24 hrs by microscopy
Procedure, shortened: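 B. xylophilus were grown on PDB agar carrying Botrytis cinerea, kept at room temperature and subcultured before the assay. They were diluted in physiological saline to 20-25 worms per 48 μL and dispensed into three wells per treatment. 2 μL of 50% DMSO, with or without compound, was added. Plates were covered and held in a humid chamber. Dead worms were counted microscopically at 24 h.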

Compound: CN1C(=O)[C@@]23C[C@]4([C@@]56c7ccccc7N[C@@H]5N5C(=O)[C@@]7(C)SS[C@]5(C(=O)N7C)[C@H]6O)c5ccccc5N[C@@H]4N2C(=O)[C@]1(C)SS3
- EC50 (Panagrellus redivivus): 40 µg/mL (≈ 58.7 µM)
- EC50 (Caenorhabditis elegans): 10 µg/mL (≈ 14.7 µM)
- EC50 [1]: > 400 µg/mL

Compound: CN1C(=O)[C@]23SSS[C@]1(C)C(=O)N2[C@H]1Nc2ccccc2[C@@]1([C@@]12c4ccccc4N[C@@H]1N1C(=O)[C@@]4(C)SS[C@]1(C(=O)N4C)[C@H]2O)[C@@H]3O [GLIOCLADINE A]
- EC50 (Panagrellus redivivus): 50 µg/mL (≈ 68.6 µM)
- EC50 (Caenorhabditis elegans): 25 µg/mL (≈ 34.3 µM)
- EC50 [1]: > 400 µg/mL

Compound: CN1C(=O)C23SSSS[C@]1(C)C(=O)N2[C@H]1Nc2ccccc2[C@@]1([C@@]12c4ccccc4N[C@@H]1N1C(=O)[C@@]4(C)SS[C@]1(C(=O)N4C)[C@H]2O)[C@@H]3O [GLIOCLADINE B]
- EC50 (Panagrellus redivivus): 25 µg/mL (≈ 32.9 µM)
- EC50 (Caenorhabditis elegans): 30 µg/mL (≈ 39.4 µM)
- EC50 [1]: > 400 µg/mL

Compound: CC[C@@]12SS[C@]3(C(=O)N1C)[C@@H](O)[C@]1([C@@]45c6ccccc6N[C@@H]4N4C(=O)[C@@]6(C)SS[C@]4(C(=O)N6C)[C@H]5O)c4ccccc4N[C@@H]1N3C2=O
- EC50 (Panagrellus redivivus): 80 µg/mL (≈ 113 µM)
- EC50 (Caenorhabditis elegans): 50 µg/mL (≈ 70.3 µM)
- EC50 [1]: > 400 µg/mL

Compound: CN1C(=O)[C@]23SSS[C@]1(C)C(=O)N2[C@H]1Nc2ccccc2[C@@]1(c1c[nH]c2ccccc12)[C@@H]3O [GLIOCLADINE D]
- EC50 (Panagrellus redivivus): 250 µg/mL (≈ 503 µM)
- EC50 (Caenorhabditis elegans): 200 µg/mL (≈ 403 µM)
- EC50 [1]: > 400 µg/mL

Compound: CN1C(=O)[C@]23SS[C@@]1(C)C(=O)N2[C@H]1Nc2ccccc2[C@@]1([C@@]12c4ccccc4N[C@@H]1N1C(=O)[C@@]4(C)SS[C@]1(C(=O)N4C)[C@H]2O)[C@@H]3O [VERTICILLIN A]
- EC50 (Panagrellus redivivus): 80 µg/mL (≈ 115 µM)
- EC50 (Caenorhabditis elegans): 30 µg/mL (≈ 43.1 µM)
- EC50 [1]: > 400 µg/mL

Compound: CN1C(=O)[C@]23SSSS[C@]1(C)C(=O)N2[C@H]1Nc2ccccc2[C@@]1(c1c[nH]c2ccccc12)[C@@H]3O [GLIOCLADINE E]
- EC50 (Panagrellus redivivus): 250 µg/mL (≈ 473 µM)
- EC50 (Caenorhabditis elegans): 200 µg/mL (≈ 378 µM)
- EC50 [1]: > 400 µg/mL

Compound: CN1C(=O)[C@]23SS[C@]1(C)C(=O)N2[C@H]1Nc2ccccc2[C@@]1(c1c[nH]c2ccccc12)[C@@H]3O [GLIOCLADINE C]
- EC50 (Panagrellus redivivus): 250 µg/mL (≈ 538 µM)
- EC50 (Caenorhabditis elegans): 200 µg/mL (≈ 431 µM)
- EC50 [1]: > 400 µg/mL
